The target in test [1] is Glutamate NMDA receptor. The test can be described thus: Affinity for the glycine binding site of NMDA receptor by inhibition of [3H]5,7-dichlorokynurenic acid ([3H]DCKA) binding to rat brain synaptic membrane.
A short description of test [2]: The compound was tested for its affinity for the glutamic acid binding site of the non-NMDA receptor by using [3H]-kainic acid as radioligand. More on the design: species or system Rattus norvegicus. An outline of the steps: (§1)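 Selectivity radioligand binding, run like the [3H]DCKA assay on rat brain synaptic membranes. [3H]CGP-39653 labels the NMDA glutamic acid site; [3H]AMPA and [3H]kainic acid label non-NMDA receptors.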

For test [3], the target named is Glutamate NMDA receptor. Put plainly: The compound was tested for its functional antagonism of the NMDA receptor by using [3H]-MK-801 as radioligand.
Test [4] can be described thus: The compound was tested for its affinity for the glutamic acid binding site of the non-NMDA receptor by using [3H]AMPA as radioligand. On the set-up: species or system Rattus norvegicus. In a few lines: as §1
In test [5] the target is Glutamate NMDA receptor. Put plainly: The compound was tested for its affinity for the glutamic acid binding site of the NMDA receptor by using [3H]CGP-39653 as radioligand. It counts as protein-complex assay. An outline of the steps: as §1
Test [6] has as its system Glutamate NMDA receptor (Mus musculus). Put plainly: In vivo inhibition of NMDA-induced seizures.

As a reminder, the Ki is a measure of affinity in units of concentration, obtained from inhibition or displacement. Low readings indicate a stronger hold on the target, high ones a looser hold on the target. For the compound `O=C(NCC1Cc2cc(Br)cc3[nH]c(=O)c(=O)n1c23)Nc1ccccc1` (stereo not drawn), the Ki on Glutamate NMDA receptor [1] came out at 430 nM.

`O=C(O)C1Cc2cc(Br)cc3[nH]c(=O)c(=O)n1c23` (stereo not drawn) came in with a Ki at Glutamate NMDA receptor [1] of 83 nM.

At Glutamate NMDA receptor [1], `O=C(Nc1ccccc1)C1Cc2cc(Br)cc3[nH]c(=O)c(=O)n1c23` (stereo not drawn) displayed a Ki of 930 nM.

Compound `O=C(C[C@@H]1CCc2cc(Br)cc3[nH]c(=O)c(=O)n1c23)Nc1ccccc1` displayed a Ki on Glutamate NMDA receptor [1] of 0.96 nM.

As usually defined, the IC50 is the concentration at which inhibition is half-maximal. Higher therefore signals weaker potency. `O=C(CC1CCc2cc(Br)cc3[nH]c(=O)c(=O)n1c23)Nc1ccccc1` (stereo not drawn): the half-inhibitory concentration (IC50) in test [2] is > 25000 nM; on Glutamate NMDA receptor [3], 1700 nM; in test [4] it was 4600 nM; on Glutamate NMDA receptor [5], > 25000 nM. Besides, the inhibition constant (Ki) on Glutamate NMDA receptor [1] turned out to be 2.6 nM.

In the case of `O=c1[nH]c2cc(Br)cc3c2n(c1=O)CC3`, the Ki on Glutamate NMDA receptor [1] was > 3000 nM.

Consider `O=C(NCC1CCc2cc(Br)cc3[nH]c(=O)c(=O)n1c23)Nc1ccccc1` (stereo not drawn), for which the Ki on Glutamate NMDA receptor [1] turned out to be 480 nM.

With `O=C(O)C1CCc2cc(Br)cc3[nH]c(=O)c(=O)n1c23` (stereo not drawn), on Glutamate NMDA receptor [1], the Ki came to 30 nM.

Turning to `O=C(Nc1ccccc1)C1CCc2cc(Br)cc3[nH]c(=O)c(=O)n1c23` (stereo not drawn), on Glutamate NMDA receptor [1], the affinity corresponds to a Ki of 2100 nM.

On Glutamate NMDA receptor [1], `O=C(O)CCC1CCc2cc(Br)cc3[nH]c(=O)c(=O)n1c23` (stereo not drawn) yielded an inhibition constant (Ki) of 38 nM.

The compound `O=C(O)C[C@H]1CCc2cc(Br)cc3[nH]c(=O)c(=O)n1c23` yielded a Ki at Glutamate NMDA receptor [1] of 9.6 nM.

As for `Oc1nc2cc(Cl)c(Cl)cc2nc1O` [2,3-DIHYDROXY-6,7-DICHLOROQUINOXALINE], the Ki at Glutamate NMDA receptor [1] amounted to 160 nM.

For the compound `O=C(NCC1CCc2cc(Br)cc3[nH]c(=O)c(=O)n1c23)c1ccccc1` (stereo not drawn), the Ki on Glutamate NMDA receptor [1] came to 190 nM.

`O=C(CCC1CCc2cc(Br)cc3[nH]c(=O)c(=O)n1c23)Nc1ccccc1` (stereo not drawn) registered a Ki at Glutamate NMDA receptor [1] of 320 nM.

On to `O=C(NCC1Cc2cc(Br)cc3[nH]c(=O)c(=O)n1c23)c1ccccc1` (stereo not drawn), for which the Ki at Glutamate NMDA receptor [1] is > 2000 nM.

As for `O=c1[nH]c2cc(Br)cc3c2n(c1=O)CCC3`, on Glutamate NMDA receptor [1], the affinity corresponds to a Ki of 710 nM.

`O=C(C[C@H]1CCc2cc(Br)cc3[nH]c(=O)c(=O)n1c23)Nc1ccccc1` registered a Ki at Glutamate NMDA receptor [1] of 82 nM.

At Glutamate NMDA receptor [1], `O=C(CC1Cc2cc(Br)cc3[nH]c(=O)c(=O)n1c23)Nc1ccccc1` (stereo not drawn) displayed a Ki of 170 nM.

In general, ED50 refers to the midpoint of the dose-response relation. Turning to `O=C(O)C[C@@H]1CCc2cc(Br)cc3[nH]c(=O)c(=O)n1c23`, it took a dose of 26 mg/kg to reach the 50% effect level in test [6] (ED50). The inhibitory constant (Ki) at Glutamate NMDA receptor [1] came out at 2.3 nM.

In test [6], `O=C(O)CC1CCc2cc(Br)cc3[nH]c(=O)c(=O)n1c23` (stereo not drawn) showed an ED50 of 64 mg/kg. Further, the IC50 in test [2] was > 30000 nM; at Glutamate NMDA receptor [3], 4100 nM; in test [4] it was 4600 nM; at Glutamate NMDA receptor [5], > 30000 nM. This compound yielded an inhibition constant Ki on Glutamate NMDA receptor [1] of 9.9 nM.

Take `O=C(O)CC1Cc2cc(Br)cc3[nH]c(=O)c(=O)n1c23` (stereo not drawn): the Ki on Glutamate NMDA receptor [1] worked out at 7.3 nM.

`O=C(Nc1ccccc1)N[C@H]1C[C@H](C(=O)O)Nc2cc(Cl)cc(Cl)c21` came in with a Ki at Glutamate NMDA receptor [1] of 2 nM.

For the compound `O=C(O)c1cc(O)c2c(Cl)cc(Cl)cc2n1`, the inhibition constant (Ki) at Glutamate NMDA receptor [1] is 40 nM.

(Values after ChEMBL document CHEMBL1127409 (J Med Chem, 1994).)
